Published values pooled from the literature.
Target: TRAF2 and NCK-interacting protein kinase (TNIK, Homo sapiens, UniProt Q9UKE5)

`O=C(CSc1nc2nccnc2c(=O)n1CCc1ccccc1)Nc1nccs1` gave an inhibition of -4% (enzyme activity; inhibitor; 10 µM).
For `Nc1ncnc2occ(-c3ccc(NC(=O)Nc4cc(C(F)(F)F)ccc4F)cc3)c12`, the remaining signal was 6.9% (cell-free assay; inhibitor; 20 µM).
With `Cn1c2c(c3ccccc31)C(C#N)C(C)(C)NC2=O` (stereo not drawn) the ΔTm was -0.1 °C (thermal stability; DSF; 10 µM).
`C[C@@H]1CN(c2cc(-c3nn(C)c4ccc(OC5(C)CC5)cc34)ncn2)C[C@H](C)O1` has a remaining binding of 80% (cell-free assay; competition with immobilised ligand; 1 µM).
With `Cn1c2c(c3ccc(Cl)c(Cl)c31)C(C#N)C1(CCN(C(=O)OC(C)(C)C)CC1)NC2=O` (racemic) the ΔTm was -0.1 °C (thermal stability; DSF; 10 µM).
For `COc1cc(Cl)c(C(=O)N[C@@H](CN[C@H]2CC[C@@H](N)CC2)Cc2ccc(C#N)cc2)cc1-c1ccc(CN[C@H](C)c2ccc(C)cc2)o1`, the remaining activity was 100% (enzyme activity; inhibitor; 1 µM).
`Cc1sc(C(=O)NC2COC2)cc1-n1cc(NC(=O)Nc2c(F)cccc2Cl)cn1` gave a remaining activity of 94.5% (enzyme activity; inhibitor; 10 µM).
`O=C(O)[C@H]1[C@H](Cn2nnc3ccccc3c2=O)CC[C@@H]1C(=O)c1ccc(OCCC2CCOCC2)cc1` gave a remaining binding of 84% (cell-free assay; competition with immobilised ligand; 1 µM).
`c1ccc(CNc2nc(N3CCOc4ccccc43)nc3c2CCCC3)cc1` gave an inhibition of -8% (target engagement in cells; inhibitor; chemoproteomics; 20 mM).
For `Cn1c2c(c3ccc(Cl)c(Cl)c31)C(C#N)C1(CCOCC1)NC2=O` (stereo not drawn), the ΔTm was -0.1 °C (thermal stability; DSF; 10 µM).
With `CN1CC(Oc2cnc(C#N)cc2-c2ccn3nc(NC(=O)C4CC4)cc3c2)C1` the inhibition was 29% (enzyme activity; inhibitor; 1 µM).
For `Cn1c2c(c3ccc(Cl)c(Cl)c31)C(C#N)C(C)(C)NC2=O` (stereo not drawn), the ΔTm was -0.4 °C (thermal stability; DSF; 10 µM).
For `Cn1cc(Cl)c2c(Oc3c(F)cc(Nc4cc(Cl)nc(N)n4)cc3F)ccnc21`, the remaining binding was 96% (cell-free assay; competition with immobilised ligand; 0.1 µM).
The inhibition of `Cn1cnc(Br)c1C1=CN(c2ncnc3[nH]cnc23)CCS1` is reported as 88.7% (enzyme activity; inhibitor; radiometric; 2 µM).
`Cn1nc(C(=O)NCc2ccc(C(=O)O)cc2)cc1-c1ccc2[nH]ccc2c1` gave a remaining binding of 97% (cell-free assay; competition with immobilised ligand; 0.1 µM).
For `O=C(Nc1cnn(-c2csc(C(=O)NC3COC3)c2)c1)Nc1ccccc1Cl`, the remaining activity was 53.2% (enzyme activity; inhibitor; 5 µM).
`CC1(C)NC(=O)c2[nH]c3c(Cl)c(Cl)ccc3c2C1C#N` (stereo not drawn) has a ΔTm of 0 °C (thermal stability; DSF; 10 µM).
For `CS(=O)(=O)c1cc(C2(NC(=O)c3cncc4c3cnn4-c3ccc(F)cc3)CC2)ccn1`, the remaining binding was 95% (cell-free assay; competition with immobilised ligand; 1 µM).
For `Cn1c2c(Cl)c(Cl)ccc2c2cc(N)[nH]c(=O)c21`, the ΔTm was 0.1 °C (thermal stability; DSF; 10 µM).
The remaining binding of `CCC(=O)N[C@H]1CC[C@@H](C(=O)N(C)c2ccc(-c3nc4ccccc4o3)cc2)C1` is reported as 100% (cell-free assay; competition with immobilised ligand; 1 µM).
With `CNC(=O)c1cc2c(Oc3ccc(NC(=O)C4(C(=O)Nc5ccc(F)cc5)CC4)cc3)ccnc2cc1OC` the inhibition was 73% (enzyme activity; inhibitor; radiometric; 1 µM).
